Reference: ChEMBL document CHEMBL1157509, “Alpha-glucosidase inhibitor from Kothala-himbutu (Salacia reticulata WIGHT)” (J Nat Prod, 2008)
Active and inactive are the calls of the source. The rule behind the calls is not given here.

Key:
[1] = target: T1, Sucrase-isomaltase, intestinal (Rattus norvegicus, UniProt P23739); assay: Inhibition of rat intestinal isomaltase
How it was run: (§1)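 Crude enzyme from rat intestinal acetone powder in 0.1 M K3PO4 buffer (5 mM EDTA, pH 7). Substrates: maltose 25 mM (maltase), sucrose 100 mM (sucrase), isomaltose 25 mM (isomaltase). Sample added in DMSO. Incubated 30 min, then stopped with 2 M Tris-HCl. Released glucose measured by glucose oxidase. IC50 read graphically from percent inhibition versus log concentration.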

[2] = target: T1, Sucrase-isomaltase, intestinal; assay: Inhibition of rat intestinal sucrase; how it was run: as §1
[3] = target: T2, Pancreatic alpha-amylase (Sus scrofa) (UniProt P00690); assay: Inhibition of pig pancreas alpha amylase
T2 sequence (whole entry): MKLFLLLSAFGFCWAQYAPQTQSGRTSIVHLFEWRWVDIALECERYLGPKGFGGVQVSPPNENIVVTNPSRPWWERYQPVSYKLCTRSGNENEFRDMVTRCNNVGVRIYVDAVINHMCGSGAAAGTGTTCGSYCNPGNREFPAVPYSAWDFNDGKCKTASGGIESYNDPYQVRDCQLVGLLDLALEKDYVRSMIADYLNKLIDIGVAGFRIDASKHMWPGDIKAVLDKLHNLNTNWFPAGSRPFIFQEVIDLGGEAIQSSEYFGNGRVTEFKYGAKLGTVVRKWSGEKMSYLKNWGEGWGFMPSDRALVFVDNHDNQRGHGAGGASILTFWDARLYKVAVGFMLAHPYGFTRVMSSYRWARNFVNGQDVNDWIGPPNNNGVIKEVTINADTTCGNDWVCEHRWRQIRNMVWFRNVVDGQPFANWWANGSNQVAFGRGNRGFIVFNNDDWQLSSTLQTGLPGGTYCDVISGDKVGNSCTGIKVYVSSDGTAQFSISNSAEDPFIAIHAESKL

T1 sequence (P23739 1-1013 limits assumed): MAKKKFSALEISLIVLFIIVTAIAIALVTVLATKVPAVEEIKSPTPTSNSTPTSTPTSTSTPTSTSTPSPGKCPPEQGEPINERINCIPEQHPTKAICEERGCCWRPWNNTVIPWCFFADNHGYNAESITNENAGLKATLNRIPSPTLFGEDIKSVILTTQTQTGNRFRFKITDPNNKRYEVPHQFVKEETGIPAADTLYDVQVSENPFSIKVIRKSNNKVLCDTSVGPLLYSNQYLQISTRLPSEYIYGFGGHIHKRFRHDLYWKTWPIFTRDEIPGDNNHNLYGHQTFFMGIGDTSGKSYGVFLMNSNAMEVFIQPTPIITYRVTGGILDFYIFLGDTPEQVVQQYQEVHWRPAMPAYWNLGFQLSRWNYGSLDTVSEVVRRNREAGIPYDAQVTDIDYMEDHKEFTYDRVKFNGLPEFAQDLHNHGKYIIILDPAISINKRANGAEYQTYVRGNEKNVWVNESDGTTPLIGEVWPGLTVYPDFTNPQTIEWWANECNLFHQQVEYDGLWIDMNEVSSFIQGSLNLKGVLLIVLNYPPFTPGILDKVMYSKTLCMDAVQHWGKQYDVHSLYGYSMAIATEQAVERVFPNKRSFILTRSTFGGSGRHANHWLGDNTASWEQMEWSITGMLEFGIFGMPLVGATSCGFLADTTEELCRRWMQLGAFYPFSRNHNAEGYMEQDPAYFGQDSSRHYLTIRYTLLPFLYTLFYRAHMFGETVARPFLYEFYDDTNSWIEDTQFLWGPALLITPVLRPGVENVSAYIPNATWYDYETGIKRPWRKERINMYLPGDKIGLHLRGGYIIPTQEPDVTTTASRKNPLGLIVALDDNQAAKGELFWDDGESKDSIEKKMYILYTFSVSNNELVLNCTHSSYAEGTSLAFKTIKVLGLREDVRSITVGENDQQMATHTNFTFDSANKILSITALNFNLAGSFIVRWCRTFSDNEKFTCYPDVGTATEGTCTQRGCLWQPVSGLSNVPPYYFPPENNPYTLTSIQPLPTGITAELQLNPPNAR
T1 sequence (P23739 1014-1841 limits assumed): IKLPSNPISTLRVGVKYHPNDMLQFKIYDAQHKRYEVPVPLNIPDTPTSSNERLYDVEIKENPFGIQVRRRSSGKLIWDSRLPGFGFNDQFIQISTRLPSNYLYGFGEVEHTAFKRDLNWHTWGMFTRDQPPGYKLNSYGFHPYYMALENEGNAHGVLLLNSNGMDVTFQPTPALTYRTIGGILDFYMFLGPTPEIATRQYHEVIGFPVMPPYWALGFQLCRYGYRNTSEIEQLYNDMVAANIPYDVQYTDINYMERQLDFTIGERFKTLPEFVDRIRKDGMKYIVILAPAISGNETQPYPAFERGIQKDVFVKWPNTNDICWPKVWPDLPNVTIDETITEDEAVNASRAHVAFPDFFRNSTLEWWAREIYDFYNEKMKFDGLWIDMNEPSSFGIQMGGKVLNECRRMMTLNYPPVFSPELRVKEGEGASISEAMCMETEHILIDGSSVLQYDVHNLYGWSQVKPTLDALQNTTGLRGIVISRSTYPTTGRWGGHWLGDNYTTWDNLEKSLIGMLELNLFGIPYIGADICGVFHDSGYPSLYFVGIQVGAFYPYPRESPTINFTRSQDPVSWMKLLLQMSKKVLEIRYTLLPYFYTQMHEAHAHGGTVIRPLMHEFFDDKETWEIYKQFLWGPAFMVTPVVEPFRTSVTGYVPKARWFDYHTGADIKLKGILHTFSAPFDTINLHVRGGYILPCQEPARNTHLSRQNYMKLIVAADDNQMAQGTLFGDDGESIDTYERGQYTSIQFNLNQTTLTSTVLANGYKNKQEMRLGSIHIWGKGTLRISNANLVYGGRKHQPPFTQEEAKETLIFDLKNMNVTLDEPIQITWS

| Structure (SMILES) | IC50 [1] [nM] | Ki [1] [nM] | IC50 [2] [nM] | Ki [2] [nM] | Activity [3] |
| --- | --- | --- | --- | --- | --- |
| O=S(=O)([O-])O[C@@H]([C@H](O)[C@H](O)[C@@H](O)CO)[C@H](O)C[S+]1C[C@@H](O)[C@H](O)[C@H]1CO (stereo partly drawn) [KOTALANOL] | 4480 | 4200 | 1370 | 420 | – |
| [O-][S+]1CC(O)C(O)C(O)CC(O)CC(O)C(O)C(O)C(O)C1 (stereo not drawn) | 99 | 420 | 186 | 52 | inactive |
| O=S(=O)([O-])O[C@@H](CO)[C@H](O)C[S@+]1C[C@@H](O)[C@H](O)[C@H]1CO [SALACINOL] | 1770 | 1100 | 2510 | 200 | – |
